Experimental data reported in ChEMBL document CHEMBL3817826, “H2S-Donating Doxorubicins May Overcome Cardiotoxicity and Multidrug Resistance” (J Med Chem, 2016).
Calls of active or inactive are those of the source. The rule behind the calls is not given here.

What was measured:
Serum = test: Induction of H2S release from compound in human serum at 100 uM incubated for 1 to 24 hrs using DNS-Az by fluorimetric assay-based HPLC analysis; type: functional
Outline: (§1)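 Compound at 200 μM initial (half concentration for two low-solubility compounds) in medium or human serum at 37 °C with dansyl azide. Sampled at 1, 4 and 24 h, diluted with CH3CN, spun and filtered. Isocratic RP-HPLC with fluorescence ex 340/em 535 nm. Dansyl amide peak quantified against NaHS calibration as H2S index. At least triplicate.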

H9c2 [1] = test: Cytotoxicity in rat H9c2 cells assessed as intracellular ROS accumulation at 5 uM incubated for 24 hrs by DCFDA-AM probe-based fluorimetrical analysis relative to control; type: cell-based; conditions: h9c2, 24 h
Outline: (§2)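 After 24 h at 5 μM, 1×10^6 cells in 0.5 mL PBS were loaded with 5 μM DCFDA-AM for 30 min at 37 °C, spun and resuspended. Fluorescence read at ex 492/em 517 nm, expressed as nmol ROS/mg cell protein. Duplicate, n = 3, mean ± SD.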

[2] = Induction of H2S release from compound in DMEM at 100 uM incubated for 1 to 24 hrs using DNS-Az by fluorimetric assay-based HPLC analysis; type: physicochemical; outline: as §1
[3] = biological target: DNA topoisomerase 2-alpha (Homo sapiens) (UniProt P11388); test: Inhibition of human topoisomerase 2-mediated DNA cleavage at 5 uM using supercoiled pHOT1 plasmid as substrate by agarose gel electrophoresis
H9c2 [4] = test: Cytotoxicity in rat H9c2 cells assessed as intracellular ROS accumulation at 5 uM incubated for 24 hrs in presence of hydroxocobalamin by DCFDA-AM probe-based fluorimetrical analysis relative to control; type: cell-based; conditions: h9c2, 24 h
Outline: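 H9c2 cells held 24 h with 5 μM drug plus 100 μM hydroxocobalamin, then loaded with 5 μM DCFDA-AM for 30 min at 37 °C. Fluorescence read at 492/517 nm, expressed as nmol ROS/mg protein. Duplicate, n = 3.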

[5] = Half life of compound assessed as human serum esterase-mediated degradation at 100 uM by RP-HPLC analysis; type: ADME
Outline: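 10 mM DMSO stock added to human serum pre-warmed to 37 °C, giving 100 μM final. Samples taken over time and deproteinized with equal volume acetonitrile/0.1% HCOOH, then spun 2150 g 10 min and filtered. Analysed by RP-HPLC against 1–200 μM calibration. t1/2 from one-phase exponential decay fit, at least triplicate.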

H9c2 [6] = test: Cytotoxicity in rat H9c2 cells at 5 uM incubated for 24 hrs by LDH release-based spectrofluorimetrical analysis relative to control; type: cell-based; conditions: h9c2, 24 h
Outline: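 Cells exposed 24 h to 5 μM drug in DMEM with 10% FBS at 37 °C, 5% CO2. Medium spun 12,000 × g 5 min. Cells sonicated in 82.3 mM triethanolamine phosphate-HCl pH 7.6. LDH in medium and lysate followed 6 min at 340 nm. Extracellular LDH reported as % of total dish activity, duplicate, n = 3, mean ± SD.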

H9c2 [7] = test: Drug uptake in rat H9c2 cells at 5 uM incubated for 24 hrs by fluorimetrical analysis; type: ADME, cell-based; conditions: h9c2, 24 h
Outline: (§3)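 Intracellular drug measured after 24 h exposure to 5 μM. Cell lysates read fluorimetrically at ex 475/em 553 nm with cell-free blank subtracted. Converted by calibration curve to nmol drug/mg cell protein. Duplicate, n = 3, mean ± SD.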

[8] = Stability of compound in pre-heated IMDM at 200 uM at 37 degC by RP-HPLC analysis; type: physicochemical
Outline: (§4)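 10 mM DMSO stock diluted into medium pre-warmed to 37 °C, giving 200 μM final, then incubated at 37 °C. Aliquots diluted 1:1 with acetonitrile/0.1% HCOOH, filtered and run on RP-HPLC, quantified against 1–200 μM standards. t1/2 from one-phase exponential decay fit, at least triplicate.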

H9c2 [9] = test: Cytotoxicity in rat H9c2 cells at 5 uM incubated for 24 hrs in presence of NAC by LDH release-based spectrofluorimetrical analysis relative to control; type: cell-based; conditions: h9c2, 24 h
[10] = Induction of H2S release from compound in IMDM at 100 uM incubated for 1 to 24 hrs using DNS-Az by fluorimetric assay-based HPLC analysis; type: physicochemical; outline: as §1
[11] = Half life of compound in pre-heated DMEM at 200 uM at 37 degC by RP-HPLC analysis; type: physicochemical; outline: as §4
U2OS [12] = test: Induction of intracellular ROS accumulation in human U2OS cells at 5 uM incubated for 24 hrs by DCFDA-AM probe-based fluorimetrical analysis relative to control; type: functional, cell-based; outline: as §2
U2OS [13] = test: Drug uptake in human U2OS cells at 5 uM incubated for 24 hrs by fluorimetrical analysis; type: ADME, cell-based; outline: as §3
[14] = Drug uptake in human U2OS/DX30 cells at 5 uM incubated for 24 hrs by fluorimetrical analysis; type: ADME, cell-based; outline: as §3
[15] = Drug uptake in human U2OS/DX580 cells at 5 uM incubated for 24 hrs by fluorimetrical analysis; type: ADME, cell-based; outline: as §3
[16] = Drug uptake in human U2OS/DX100 cells at 5 uM incubated for 24 hrs by fluorimetrical analysis; type: ADME, cell-based; outline: as §3
U2OS [17] = test: Increase in intracellular ROS accumulation in human U2OS/DX30 cells at 5 uM incubated for 24 hrs in presence of hydroxocobalamin by DCFDA-AM probe-based fluorimetrical analysis relative to control; type: functional, cell-based
Outline: (§5)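 Cells grown in DMEM with 10% FBS at 37 °C, 5% CO2, resistant variants selected in 30, 100 or 580 ng/mL doxorubicin; treated 24 h with 5 μM drug plus 100 μM hydroxocobalamin. 1×10^6 cells loaded 30 min at 37 °C with 5 μM DCFDA-AM in PBS; fluorescence at ex 492/em 517 nm, expressed as nmol ROS/mg protein; duplicates, n = 3.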

U2OS [18] = test: Increase in intracellular ROS accumulation in human U2OS/DX580 cells at 5 uM incubated for 24 hrs in presence of hydroxocobalamin by DCFDA-AM probe-based fluorimetrical analysis relative to control; type: functional, cell-based; outline: as §5
U2OS [19] = test: Increase in intracellular ROS accumulation in human U2OS cells at 5 uM incubated for 24 hrs in presence of hydroxocobalamin by DCFDA-AM probe-based fluorimetrical analysis relative to control; type: functional, cell-based; outline: as §5
U2OS [20] = test: Increase in intracellular ROS accumulation in human U2OS/DX100 cells at 5 uM incubated for 24 hrs in presence of hydroxocobalamin by DCFDA-AM probe-based fluorimetrical analysis relative to control; type: functional, cell-based; outline: as §5
U2OS [21] = test: Induction of intracellular ROS accumulation in human U2OS/DX100 cells at 5 uM incubated for 24 hrs by DCFDA-AM probe-based fluorimetrical analysis relative to control; type: functional, cell-based; outline: as §2
U2OS [22] = test: Induction of intracellular ROS accumulation in human U2OS/DX580 cells at 5 uM incubated for 24 hrs by DCFDA-AM probe-based fluorimetrical analysis relative to control; type: functional, cell-based; outline: as §2
U2OS [23] = test: Induction of intracellular ROS accumulation in human U2OS/DX30 cells at 5 uM incubated for 24 hrs by DCFDA-AM probe-based fluorimetrical analysis relative to control; type: functional, cell-based; outline: as §2

DNA topoisomerase 2-alpha (Homo sapiens), sequence (P11388 whole entry): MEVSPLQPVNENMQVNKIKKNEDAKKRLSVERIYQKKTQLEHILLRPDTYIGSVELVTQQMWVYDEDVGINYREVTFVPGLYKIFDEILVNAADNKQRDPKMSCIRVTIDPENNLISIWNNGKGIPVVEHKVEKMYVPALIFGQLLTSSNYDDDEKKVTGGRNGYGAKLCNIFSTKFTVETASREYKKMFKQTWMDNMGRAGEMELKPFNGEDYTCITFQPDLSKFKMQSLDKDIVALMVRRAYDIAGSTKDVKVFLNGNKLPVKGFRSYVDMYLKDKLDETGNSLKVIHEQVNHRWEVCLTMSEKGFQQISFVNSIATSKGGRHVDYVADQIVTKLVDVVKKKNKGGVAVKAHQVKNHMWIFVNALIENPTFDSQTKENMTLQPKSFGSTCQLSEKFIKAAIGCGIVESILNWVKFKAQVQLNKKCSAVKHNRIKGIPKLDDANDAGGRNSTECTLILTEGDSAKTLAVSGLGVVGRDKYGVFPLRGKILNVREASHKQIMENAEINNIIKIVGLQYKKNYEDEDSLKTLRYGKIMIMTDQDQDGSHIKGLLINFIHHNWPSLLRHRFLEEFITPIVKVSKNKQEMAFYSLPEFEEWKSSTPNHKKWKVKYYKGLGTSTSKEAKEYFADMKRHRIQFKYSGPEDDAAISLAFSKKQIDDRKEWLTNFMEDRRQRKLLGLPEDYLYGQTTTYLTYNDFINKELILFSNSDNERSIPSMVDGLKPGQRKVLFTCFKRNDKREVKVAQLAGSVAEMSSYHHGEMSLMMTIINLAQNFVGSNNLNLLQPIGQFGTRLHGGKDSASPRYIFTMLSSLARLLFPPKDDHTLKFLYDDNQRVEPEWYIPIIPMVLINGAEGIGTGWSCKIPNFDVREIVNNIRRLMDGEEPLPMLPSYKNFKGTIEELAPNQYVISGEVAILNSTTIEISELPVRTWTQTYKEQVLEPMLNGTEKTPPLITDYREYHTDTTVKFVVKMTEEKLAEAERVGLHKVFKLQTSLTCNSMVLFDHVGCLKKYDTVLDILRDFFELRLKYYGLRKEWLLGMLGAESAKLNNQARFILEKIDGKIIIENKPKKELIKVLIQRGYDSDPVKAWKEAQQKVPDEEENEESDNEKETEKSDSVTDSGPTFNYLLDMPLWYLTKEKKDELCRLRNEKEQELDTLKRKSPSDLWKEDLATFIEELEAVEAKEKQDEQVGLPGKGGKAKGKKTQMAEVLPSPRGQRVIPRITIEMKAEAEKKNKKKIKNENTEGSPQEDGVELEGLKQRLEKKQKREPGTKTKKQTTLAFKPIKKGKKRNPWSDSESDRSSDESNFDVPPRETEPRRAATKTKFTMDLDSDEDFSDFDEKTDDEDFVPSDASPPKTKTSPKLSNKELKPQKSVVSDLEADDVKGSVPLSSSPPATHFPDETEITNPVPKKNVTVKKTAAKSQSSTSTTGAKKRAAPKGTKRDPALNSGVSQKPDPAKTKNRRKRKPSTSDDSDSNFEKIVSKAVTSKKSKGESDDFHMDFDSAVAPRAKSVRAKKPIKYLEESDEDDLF

Structure (SMILES)	Activity (Serum)	Activity (H9c2 [1])	Activity [2]	inhibition [3]	Activity (H9c2 [4])	half-life at 100 µM [5] [min]	Activity (H9c2 [6])	Drug uptake (H9c2 [7])	Stability [8]	Activity (H9c2 [9])	Activity [10]	half-life at 200 µM [11] [min]	Activity (U2OS [12])	Drug uptake (U2OS [13])	Drug uptake [14]	Drug uptake [15]	Drug uptake [16]	also measured
COc1cccc2c1C(=O)c1c(O)c3c(c(O)c1C2=O)C[C@@](O)(C(=O)COC(=O)COc1ccc(-c2cc(=S)ss2)cc1)C[C@@H]3O[C@H]1C[C@H](N)[C@H](O)[C@H](C)O1.Cl	Active	Non-toxic	Not Active	inactive	Toxic	3	Non-toxic	Active	Unstable	Non-toxic	Not Active	16	inactive	–	–	–	–	–
COC(=O)c1ccc(C(N)=S)cc1	–	–	–	–	–	–	Toxic	–	–	–	–	–	–	–	–	–	–	–
COc1cccc2c1C(=O)c1c(O)c3c(c(O)c1C2=O)C[C@@](O)(C(=O)COC(=O)c1csc(=S)s1)C[C@@H]3O[C@H]1C[C@H](N)[C@H](O)[C@H](C)O1.Cl	Active	Non-toxic	Not Active	inactive	Toxic	17	Non-toxic	Active	Unstable	Non-toxic	Not Active	17	inactive	–	–	–	–	–
C=CCSCC(NC(C)=O)C(=O)OCC(=O)[C@]1(O)Cc2c(O)c3c(c(O)c2[C@@H](O[C@H]2C[C@H](N)[C@H](O)[C@H](C)O2)C1)C(=O)c1c(OC)cccc1C3=O.Cl (some centres not stated)	inactive	Non-toxic	Not Active	inactive	Toxic	11	Non-toxic	Active	Unstable	Non-toxic	Not Active	< 1	inactive	–	–	–	–	–
C=CCSSCCC(=O)OCC	–	–	–	–	–	–	Toxic	–	–	–	–	–	–	–	–	–	–	–
C=CCSSCCC(=O)OCC(=O)[C@]1(O)Cc2c(O)c3c(c(O)c2[C@@H](O[C@H]2C[C@H](N)[C@H](O)[C@H](C)O2)C1)C(=O)c1c(OC)cccc1C3=O.Cl	Active	Non-toxic	Not Active	inactive	Toxic	228	Toxic	Active	Stable	–	Not Active	336	inactive	Active	Active	Active	Active	–
COc1cccc2c1C(=O)c1c(O)c3c(c(O)c1C2=O)C[C@@](O)(C(=O)COC(=O)c1ccc(-c2cssc2=S)cc1)C[C@@H]3O[C@H]1C[C@H](N)[C@H](O)[C@H](C)O1.Cl	Active	Non-toxic	Active	inactive	Toxic	276	Non-toxic	Active	Stable	Non-toxic	Active	1290	inactive	Active	Active	Active	Active	Activity (U2OS [17]): Active; Activity (U2OS [18]): Active; Activity (U2OS [19]): Active; Activity (U2OS [20]): Active; Activity (U2OS [21]): inactive; Activity (U2OS [22]): inactive; Activity (U2OS [23]): inactive
COc1cccc2c1C(=O)c1c(O)c3c(c(O)c1C2=O)C[C@@](O)(C(=O)COC(=O)c1ccc(C(N)=S)cc1)C[C@@H]3O[C@H]1C[C@H](N)[C@H](O)[C@H](C)O1.Cl	Active	Non-toxic	Not Active	inactive	Toxic	38	Toxic	Active	Stable	–	Not Active	204	inactive	Active	Active	Active	Active	–
